Assay outcomes from PubChem.
Hits are enriched below; roughly 2.5% of the tested compounds scored in any of these assays.
NR2E3 ag-1 – human photoreceptor-specific nuclear receptor agonism; Q9Y5X4; CHO-S Gal4-NCOR/VP16-NR2E3 two-hybrid, luciferase; inhibition of corepressor binding, % at 3.98 µM; 360,000 compounds, 0.35% hits; AID 602229;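 active means inhibition above the mean of all tested compounds plus 3 SD, cut at about 70% in these data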;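 further: 0% = DMSO with NR2E3 transfected cells and 100% = cells lacking NR2E3 construct; higher means lower luciferase signal from less NR2E3 corepressor binding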
ADAM10 inh – inhibitors of human ADAM10. inhibition, % at 7 µM. O14672. 370,000 compounds, 0.62% hits. recombinant ADAM10, EDANS/DABCYL FRET peptide cleavage, 3 h. AID 720582;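 active means inhibition above a per-campaign cutoff equal to the mean of compounds falling between control-based bounds plus 3 SD, cut at about 20% in these data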;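 further: 0% = DMSO wells while the 100% control is not disclosed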
Target sequence (O14672 214-748 limits assumed): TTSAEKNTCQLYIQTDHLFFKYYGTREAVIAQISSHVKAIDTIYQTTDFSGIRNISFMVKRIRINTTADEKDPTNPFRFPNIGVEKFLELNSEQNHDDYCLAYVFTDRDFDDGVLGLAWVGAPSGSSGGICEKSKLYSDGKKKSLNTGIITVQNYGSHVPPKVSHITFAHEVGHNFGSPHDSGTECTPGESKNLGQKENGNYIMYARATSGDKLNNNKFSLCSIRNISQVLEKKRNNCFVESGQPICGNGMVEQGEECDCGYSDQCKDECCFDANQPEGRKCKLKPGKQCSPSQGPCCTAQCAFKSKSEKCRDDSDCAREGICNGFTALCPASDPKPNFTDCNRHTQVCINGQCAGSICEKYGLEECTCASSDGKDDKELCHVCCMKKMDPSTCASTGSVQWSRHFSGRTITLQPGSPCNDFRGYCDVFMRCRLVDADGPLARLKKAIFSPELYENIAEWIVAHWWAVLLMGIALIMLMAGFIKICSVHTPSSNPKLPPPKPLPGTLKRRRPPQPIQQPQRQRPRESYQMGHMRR
NR2E3 ag-2 – activates human photoreceptor nuclear receptor NR2E3. Q9Y5X4. GST-NR2E3/biotin-RetCOR TR-FRET, 1536-well. inhibition of corepressor binding, % at 4.78 µM. 320,000 compounds, 0.12% hits. AID 2300;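 active means percent inhibition above the cutoff of mean plus 3 SD of all tested compounds, set per screening campaign, cut at about 20% in these data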;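 further: 0% = DMSO wells and 100% = biotin wells as full block of FRET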
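Material: NR2E3–RetCOR corepressor complex / Amount: 1.35 nM GST-NR2E3 / Medium: Tris pH 7.5 / Compound: single nominal compound dose of 4.8 µM / Incubation: 5 h at 4 °C / Technique: TR-FRET, Eu(K)-anti-GST donor, streptavidin-D2 acceptor, ex 340, em 617/671 nm / Read-out basis: percent loss of FRET ratio relative to control wells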
JMJD2C inh – inhibitors of human GASC-1 (JMJD2C) demethylase. AID 2099. Q9H3R0. 330,000 compounds, 0.069% hits. inhibition, % at 2.35 µM. GST-JMJD2C(1-420) H3K9me3 demethylation, DELFIA europium;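 active means more than half of a compound's replicate wells show inhibition beyond 50%, single wells judged on their own value; inconclusive means some, but no more than half, of replicates pass 50% inhibition; inactive means no replicate passes 50% inhibition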;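 further: signal counts dimethyl H3K9 product captured on neutravidin plate; 0% = median of DMSO wells and 100% = 0.3 times that DMSO median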
ADAM17 inh – ADAM17 inhibition, QFRET primary screen; inhibition, % at 6.95 µM; 370,000 compounds, 0.83% hits; AID 720648; recombinant ADAM17, EDANS/DABCYL FRET peptide cleavage;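 active means inhibition above the mean of compounds lying between control limits plus 3 SD, set per campaign, cut at about 8.5% in these data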;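 further: 0% = DMSO-only wells as the low control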
KLK7 zymogen act – activators of human kallikrein-7 zymogen | purified proKLK7, EDANS-DABCYL substrate fluorescence; 100% is mature enzyme control, 0% vehicle | activation, % at 7 µM | 370,000 compounds, 0.9% hits | AID 652039;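 active means activation above the mean of all tested compounds plus 3 SD, computed per campaign excluding outliers beyond control limits, cut at about 13% in these data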
ADAM10 confirm – confirmation of inhibitors of human ADAM10; ADAM10 QFRET peptide cleavage, EDANS fluorescence; inhibition, % at 6.95 µM; 2,100 compounds, 1% hits; shares compounds with ADAM10 inh;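 active means inhibition above about 20% chosen separately for each screening run, limit read from the data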;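 further: 0% = DMSO wells and 100% = marimastat wells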
ADAM17 counter – counter-screen for ADAM10 exosite inhibitors: inhibitors of human ADAM17; shares compounds with ADAM10 inh; AID 743214; 2,100 compounds, 0.5% hits; ADAM17 QFRET peptide cleavage, EDANS fluorescence; inhibition, % at 6.95 µM;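 active means mean triplicate inhibition above the solvent-only control wells' mean plus 3 SD, cut at about 12% in these data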;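 further: 0% = DMSO wells and 100% = marimastat wells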
ADAM10 ctr – inhibits human ADAM10 in ADAM17 exosite counter-screen | shares compounds with ADAM17 inh | recombinant ADAM10, EDANS/DABCYL FRET peptide cleavage, 3 h | inhibition, % at 6.95 µM | 2,900 compounds, 47% hits | AID 743256;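 active means mean inhibition over the triplicate runs exceeds the activity threshold set in the earlier primary screen, cut at about 20% in these data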;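 further: 0% = DMSO wells and 100% = marimastat wells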
ADAM17 confirm – confirmation of inhibitors of human ADAM17. shares compounds with ADAM17 inh. AID 743257. 2,900 compounds, 65% hits. inhibition, % at 6.95 µM. recombinant ADAM17, EDANS/DABCYL QFRET peptide cleavage;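 active means mean inhibition across replicates above the hit cutoff set in the primary screen, cut at about 8.5% in these data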;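 further: 0% = DMSO wells and 100% = marimastat wells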
* marks the source's active call; other numbers are inactive results; i = inactive; ? = inconclusive; . = no result shown; ! = repeats disagree.

SMILES | NR2E3 ag-1 | ADAM10 inh | NR2E3 ag-2 | JMJD2C inh | ADAM17 inh | KLK7 zymogen act | ADAM10 confirm | ADAM17 counter | ADAM10 ctr | ADAM17 confirm
O=C(c1ccc(Cl)c(S(=O)(=O)N2CCCCC2)c1)N1CCN(Cc2ccccc2)CC1 | 1.9 | -2.5 | 0.0 | 13.1 | 0.2 | 0.3 | . | . | . | .
CCOC(=O)CCCCCC(=O)Nc1ccc2c(c1)C(=O)N([C@@H](C)CO)C[C@H](C)[C@H](CN(C)C(=O)Nc1ccc(F)cc1)OCCCC[C@H](C)O2 | -8.9 | 0.8 | . | . | 4.3 | 0.2 | . | . | . | .
COc1ccc(S(=O)(=O)Nc2cccc3c2O[C@H](CN(C)Cc2ccc(Cl)c(Cl)c2)[C@@H](C)CN([C@H](C)CO)C3=O)cc1 | -4.3 | 19.7 | . | . | 6.5 | -0.1 | . | . | . | .
COc1ccccc1-c1nnc(SC/C(O)=C(\C#N)c2nc3ccccc3[nH]2)n1C1CCCCC1 | -22.1 | 28.3* | 0.2 | 8.1 | 8.7* | -0.9 | 0.7 | 0.4 | 5.7 | 4.9
O=C(Nc1ccc(O)c(-c2nc3ccccc3s2)c1)c1cccs1 | -29.3 | 1.3 | -1.9 | -16.7 | 1.1 | -0.1 | . | . | . | .
COc1cccc(CNC(=S)Nc2ccc3c(c2)c(=O)n(C)n3Cc2ccc(F)cc2)c1 | 8.4 | i | . | . | -440.0 | -12.2 | . | . | . | .
CCc1c(C)nc2ncnn2c1N1CCN(S(=O)(=O)c2ccc(OC)cc2)CC1 | -15.8 | -2.2 | 2.1 | 2.3 | -0.8 | 0.1 | . | . | . | .
CC1C(=O)C(C)C(c2cc(Br)ccc2O)NC1c1cc(Br)ccc1O (stereo not drawn) | -15.5 | 34.3* | . | . | 15.0* | -0.5 | 10.3 | 3.2 | -257.3 | -21.5
Cc1ccc(NC(=O)c2nc[nH]c2C(=O)N[C@@H](C)C(=O)OC(C)(C)C)cc1 | 5.6 | 27.3* | -1.1 | 89.2 | 13.9* | -0.6 | 2.3 | 0.8 | 28.4* | 12.4*
CCOC(=O)c1c(-c2ccccc2)csc1NC(=O)CSc1nc(N)cc(N)n1 | 24.6 | 25.6* | -1.3 | 6.5 | 13.4* | 0.6 | 5.1 | 1.4 | 11.4 | 9.8*
COC(=O)[C@]12C[C@H](CC(=O)NCCc3ccccc3OC)C(=O)N(Cc3cccc4ccccc34)C1=C[C@H](C(C)C)O[C@@H]2C1CC1 | . | 22.2* | . | . | 10.8* | 0.5 | 8.0 | 2.5 | 27.4* | 16.9*
COc1ccc(C2=Nc3ccccc3NC(=O)C2N(C(=O)c2ccnc3ccccc23)c2ccccc2)cc1 (stereo not drawn) | -10.0 | 33.0* | . | . | 17.5* | -0.1 | 3.3 | 0.6 | 21.5* | 14.5*
O=C(NC1CCCCC1)c1cc(S(=O)(=O)N2CCN(c3ccccc3)CC2)ccc1Cl | 23.5 | 5.8 | . | . | -1.2 | 0.8 | . | . | . | .
CCN(C(=O)c1cccs1)c1nnc(-c2ccncc2)s1 | -52.8 | -28.8 | -2.0 | 9.8 | -15.5 | 10.2 | . | . | . | .
CC(C)c1ccc(Nc2nc(NCc3ccco3)nc(N3CCOCC3)n2)cc1 | 13.8 | 30.6* | 2.8 | -7.7 | 11.9* | 0.8 | 7.4 | 2.1 | 22.6* | 12.9*
COc1ccc(CNC(=O)C(C)n2ccc3cc(S(=O)(=O)N4CCCCCC4)ccc32)cc1 (stereo not drawn) | 14.4 | 28.4* | 1.2 | 8.5 | 12.2* | 1.2 | 3.4 | 2.0 | 22.1* | 15.6*
Cc1ccccc1N=C1SC(CC(=O)Nc2ccc3ccccc3c2)C(=O)N1Cc1ccccn1 (stereo not drawn) | 3.4 | 39.1* | 2.0 | -3.2 | 15.0* | -0.8 | 11.2 | 3.4 | 37.2* | 21.7*
